# Measurements of several laboratories.
# Protocols differ between the studies behind these lines.
# USP2: Ubiquitin carboxyl-terminal hydrolase 2 (USP2, Homo sapiens, UniProt O75604)
# Oprk1: Kappa-type opioid receptor (Oprk1, Rattus norvegicus, UniProt P34975)
# CTSS: Cathepsin S (CTSS, Homo sapiens, UniProt P25774)
# MAOA: Amine oxidase [flavin-containing] A (MAOA, Homo sapiens, UniProt P21397)
SMILES,target,read-out,mode,method,tested at,time,inhibition [%]
N=C(N)c1ccc2cc(OC(=O)c3ccc(N=C(N)N)cc3)ccc2c1,USP2,enzyme activity,inhibitor,,10 µM,,0
Clc1ccc2c(C3CCN(CCc4c[nH]c5ccccc45)CC3)c[nH]c2c1,"Alpha-1A adrenergic receptor (ADRA1A, Homo sapiens, UniProt P35348)",ligand displacement,,radioligand,10 µM,,108
O=C(Nc1cccnn1)N1CCN([C@@H]2CCOc3cc(C(F)(F)F)ccc32)CC1,Oprk1,cell-free assay,,,20 µM,,21
Cn1cc(-c2cc(F)cc(N3CCn4c(cc5c4CCCC5)C3=O)c2CO)cc(Nc2ccc(N3CCN(C4COC4)CC3)cn2)c1=O,"Cyclin-dependent kinase 5, with p35 (CDK5, Homo sapiens, UniProt Q00535)",enzyme activity,inhibitor,,0.1 µM,,6
O=C(O)C(=O)Nc1sc2c(c1C(=O)O)CCNC2,"Tyrosine-protein phosphatase non-receptor type 1 (PTPN1, Homo sapiens, UniProt P18031)",enzyme activity,inhibitor,,30 µM,,~50
CC(C)C[C@H](NC(=O)[C@H]1O[C@@H]1C(=O)O)C(=O)NCCCCN=C(N)N,CTSS,enzyme activity,inhibitor,,50 nM,,81
CN1CCN(CCCCOc2ccc3occc(=O)c3c2)CC1,MAOA,enzyme activity,inhibitor,fluorescence,10 µM,,5
CN(C)C(=O)COC(=O)Cc1ccc(OC(=O)c2ccc(NC(=N)N)cc2)cc1,USP2,enzyme activity,inhibitor,,10 µM,,1
C[C@H](C(=O)N[C@H]1COc2ccccc2[C@@H]1S(C)(=O)=O)c1ccc(F)cc1,MAOA,cell-free assay,inhibitor,,10 µM,,-2
C#Cc1n[nH]c2c(-c3cn([C@@H](C)c4ccccc4)c(=O)[nH]c3=O)cc(F)cc12,"Focal adhesion kinase 1 (PTK2, Homo sapiens, UniProt Q05397)",enzyme activity,inhibitor,,0.1 µM,,3.8
COCc1c(-c2cc3cc(C)cc(OC)c3s2)c2c(N)ncnn2c1CN1CCNC(=O)C1,MAOA,enzyme activity,inhibitor,,10 µM,,-3
CCN(CC)CCCC[C@H](NC(=O)[C@H](CC(C)C)NC(=O)[C@H](C)NC(=O)[C@H](Cc1ccccc1)NC(=O)c1ccc(C(C)(C)C)cc1)C(=O)N[C@@H](CO)C(=O)OC,Oprk1,ligand displacement,,radioligand,10 µM,,91
Cc1ncc(C)n2nc(/C=C/c3nc(N4CCCC4)cc(N4CCOCC4)n3)nc12,"Angiotensin-converting enzyme 2 (ACE2, Homo sapiens, UniProt Q9BYF1)",enzyme activity,inhibitor,,10 µM,,11
CN(CCN1CCC(OC(=O)Nc2ccccc2-c2ccccc2)CC1)C(=O)c1ccc(CN2CCC(C(N)=O)CC2)cc1,MAOA,enzyme activity,inhibitor,,1 µM,,-2
CCOC(=O)c1ccc(OC(=O)CCCCCNC(=N)N)cc1,CTSS,enzyme activity,inhibitor,,10 µM,,4
O=C(Nc1ccc([N+](=O)[O-])cc1[N+](=O)[O-])c1ccc2c(c1)OCO2,MAOA,enzyme activity,inhibitor,,1 µM,20 min,44
C#Cc1n[nH]c2c(-c3cn(C(C)c4ccccn4)c(=O)[nH]c3=O)cc(F)cc12 (centres unmarked),"High affinity nerve growth factor receptor (NTRK1, Homo sapiens, UniProt P04629)",enzyme activity,inhibitor,,1 µM,,13.1
